# Test results reported in ChEMBL document CHEMBL4014308, “Amphiphilic Tobramycin-Lysine Conjugates Sensitize Multidrug Resistant Gram-Negative Bacteria to Rifampicin and Minocycline” (J Med Chem, 2017).
# Calls of active or inactive are those of the source. The rule behind the calls is not given here.
# What was measured:
# Format in all cases: functional
# [1] = system: Escherichia coli; test: Antibacterial activity against amikacin-resistant Escherichia coli isolate CAN-ICU 63074 after 18 hrs by microtiter dilution assay; conditions: isolate CAN-ICU 63074, 18 h
# How it was run: (§1)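 Broth microdilution following CLSI guidelines. An overnight culture was adjusted to 0.5 McFarland in saline, then diluted 1:50 in Mueller-Hinton broth. This inoculum was added in equal volume to 2-fold serial dilutions of agent in MHB and incubated 18 h at 37 °C. MIC was the lowest concentration with no visible growth.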
# [2] = system: Pseudomonas aeruginosa; test: Induction of cytoplasmic membrane depolarization in Pseudomonas aeruginosa PAO1 up to 1200 secs by diSC3-5 staining based fluorescence assay
# How it was run: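 Mid-log PAO1 washed in 5 mM HEPES pH 7.4 with 20 mM glucose and resuspended to OD600 0.05. Cells were loaded with 0.2 mM EDTA and 0.4 µM diSC3-5 for 2 h at 37 °C in the dark, then equilibrated with 100 mM KCl for 30 min. Agent was added and fluorescence followed at 622/670 nm; agents tested at 32 µg/mL.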
# [3] = system: Pseudomonas aeruginosa; test: Synergistic antibacterial activity against Pseudomonas aeruginosa PAO1 after 18 hrs in presence of minocycline by checkerboard assay
# How it was run: (§2)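 Checkerboard in MHB: antibiotic diluted along one axis and adjuvant along the other (10 × 7 matrix). Inoculum was a 1:50 dilution in MHB of a 0.5 McFarland saline suspension; incubated 18 h at 37 °C. Each FIC = concentration in the no-growth well divided by the MIC alone; FIC index = sum of both FICs. ≤0.5 synergy, 0.5–4 no interaction, ≥4 antagonism.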
# [4] = system: Pseudomonas aeruginosa; test: Antibacterial activity against multidrug/extremely drug-resistant/colistin-susceptible Pseudomonas aeruginosa isolate 100036 after 18 hrs by microtiter dilution assay; conditions: isolate 100036, 18 h; how it was run: as §1
# [5] = system: Pseudomonas aeruginosa; test: Disruption of proton motive force in Pseudomonas aeruginosa PAO1 cytoplasmic membrane assessed as repression of bacterial swimming motility after 20 hrs
# How it was run: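 Swim plates of 0.3% agar with tryptone 5 g/L and NaCl 2.5 g/L, agent mixed into the medium and plates dried 2 h. PAO1 at 1.0 McFarland in 0.85% saline was point-inoculated at the center, and plates incubated 20 h at 37 °C before swim diameter was imaged.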
# [6] = system: Pseudomonas aeruginosa; test: Antibacterial activity against multidrug/extremely drug-resistant/colistin-susceptible Pseudomonas aeruginosa isolate P262-101856 after 18 hrs by microtiter dilution assay; conditions: isolate P262-101856, 18 h; how it was run: as §1
# [7] = system: Staphylococcus epidermidis; test: Antibacterial activity against methicillin-susceptible Staphylococcus epidermidis isolate CANWARD-2008 81388 after 18 hrs by microtiter dilution assay; conditions: isolate CANWARD-2008 81388, 18 h; how it was run: as §1
# [8] = system: Escherichia coli; test: Antibacterial activity against gentamicin/tobramycin/ciprofloxacin-resistant Escherichia coli isolate CANWARD-2011 97615 harboring AAC3-2A after 18 hrs by microtiter dilution assay; conditions: isolate CANWARD-2011 97615, 18 h; how it was run: as §1
# [9] = system: Pseudomonas aeruginosa; test: Antibacterial activity against multidrug/extremely drug-resistant/colistin-susceptible Pseudomonas aeruginosa isolate P264-104354 after 18 hrs by microtiter dilution assay; conditions: isolate P264-104354, 18 h; how it was run: as §1
# [10] = system: Enterococcus faecalis; test: Antibacterial activity against Enterococcus faecalis ATCC 29212 after 18 hrs by microtiter dilution assay; conditions: ATCC 29212, 18 h
# How it was run: (§3)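 Broth microdilution per CLSI. Overnight culture adjusted to 0.5 McFarland in saline, diluted 1:50 in Mueller-Hinton broth, and added to an equal volume of 2-fold serial compound dilutions in MHB. Incubated 18 h at 37 °C. MIC taken as the lowest concentration with no visible growth.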
# [11] = system: Pseudomonas aeruginosa; test: Synergistic antibacterial activity against Pseudomonas aeruginosa PAO1 after 18 hrs in presence of rifampicin by checkerboard assay; how it was run: as §2
# [12] = system: Pseudomonas aeruginosa; test: Antibacterial activity against Pseudomonas aeruginosa ATCC 27853 after 18 hrs by microtiter dilution assay; conditions: ATCC 27853, 18 h; how it was run: as §3
# [13] = system: Pseudomonas aeruginosa; test: Induction of outer membrane permeabilization in Pseudomonas aeruginosa PAO1 at 32 ug/ml after 30 mins by CFDASE staining based fluorescence assay
# How it was run: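 Log-phase PAO1 washed in PBS, brought to OD600 0.5 and loaded with 100 µM CFDASE for 30 min at 37 °C, then washed. Cells were exposed to agent for 30 min at 37 °C and supernatant fluorescence read at 488/520 nm. Untreated cells were subtracted; 1% Triton X-100 served as positive control.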
# [14] = system: Klebsiella pneumoniae; test: Antibacterial activity against Klebsiella pneumoniae ATCC 13883 after 18 hrs by microtiter dilution assay; conditions: ATCC 13883, 18 h; how it was run: as §3
# [15] = system: Stenotrophomonas maltophilia; test: Antibacterial activity against Stenotrophomonas maltophilia isolate CAN-ICU 62584 after 18 hrs by microtiter dilution assay; conditions: isolate CAN-ICU 62584, 18 h; how it was run: as §3
# [16] = system: Staphylococcus epidermidis; test: Antibacterial activity against methicillin-resistant Staphylococcus epidermidis isolate CAN-ICU 61589 after 18 hrs by microtiter dilution assay; conditions: isolate CAN-ICU 61589, 18 h; how it was run: as §1
# [17] = system: Staphylococcus aureus; test: Antibacterial activity against methicillin resistant Staphylococcus aureus ATCC 33592 after 18 hrs by microtiter dilution assay; conditions: ATCC 33592, 18 h; how it was run: as §1
# [18] = system: Enterococcus faecium; test: Antibacterial activity against Enterococcus faecium ATCC 27270 after 18 hrs by microtiter dilution assay; conditions: ATCC 27270, 18 h; how it was run: as §3
# [19] = system: Pseudomonas aeruginosa; test: Antibacterial activity against multidrug/extremely drug-resistant/colistin-resistant Pseudomonas aeruginosa isolate 101243 after 18 hrs by microtiter dilution assay; conditions: isolate 101243, 18 h; how it was run: as §1
# [20] = system: Pseudomonas aeruginosa; test: Antibacterial activity against gentamicin/tobramycin-resistant Pseudomonas aeruginosa isolate CANWARD-2011 96846 after 18 hrs by microtiter dilution assay; conditions: isolate CANWARD-2011 96846, 18 h; how it was run: as §1
# [21] = system: Escherichia coli; test: Antibacterial activity against gentamicin-resistant Escherichia coli isolate CAN-ICU 61714 after 18 hrs by microtiter dilution assay; conditions: isolate CAN-ICU 61714, 18 h; how it was run: as §1
# [22] = system: Pseudomonas aeruginosa; test: Antibacterial activity against gentamicin-resistant Pseudomonas aeruginosa isolate CAN-ICU 62308 after 18 hrs by microtiter dilution assay; conditions: isolate CAN-ICU 62308, 18 h; how it was run: as §1
# [23] = system: Pseudomonas aeruginosa; test: Antibacterial activity against multidrug/extremely drug-resistant/colistin-resistant Pseudomonas aeruginosa isolate 91433 after 18 hrs by microtiter dilution assay; conditions: isolate 91433, 18 h; how it was run: as §1
# [24] = system: Pseudomonas aeruginosa; test: Antibacterial activity against multidrug/extremely drug-resistant/colistin-susceptible Pseudomonas aeruginosa isolate P259-96918 after 18 hrs by microtiter dilution assay; conditions: isolate P259-96918, 18 h; how it was run: as §1
# [25] = system: Pseudomonas aeruginosa; test: Antibacterial activity against Pseudomonas aeruginosa PAO1 after 18 hrs by microtiter dilution assay; conditions: PAO1, 18 h; how it was run: as §1
# [26] = system: Staphylococcus aureus; test: Antibacterial activity against Staphylococcus aureus ATCC 29213 after 18 hrs by microtiter dilution assay; conditions: ATCC 29213, 18 h; how it was run: as §1
# [27] = system: Pseudomonas aeruginosa; test: Antibacterial activity against multidrug/extremely drug-resistant/colistin-susceptible Pseudomonas aeruginosa isolate 101885 after 18 hrs by microtiter dilution assay; conditions: isolate 101885, 18 h; how it was run: as §1
# [28] = system: Streptococcus pneumoniae; test: Antibacterial activity against Streptococcus pneumoniae ATCC 49619 after 18 hrs by microtiter dilution assay; conditions: ATCC 49619, 18 h; how it was run: as §3
# [29] = system: Escherichia coli; test: Antibacterial activity against Escherichia coli ATCC 25922 after 18 hrs by microtiter dilution assay; conditions: ATCC 25922, 18 h; how it was run: as §1
# [30] = system: Acinetobacter baumannii; test: Antibacterial activity against Acinetobacter baumannii isolate CAN-ICU 63169 after 18 hrs by microtiter dilution assay; conditions: isolate CAN-ICU 63169, 18 h; how it was run: as §3
# [31] = system: Acinetobacter baumannii; test: Antibacterial activity against multidrug-resistant Acinetobacter baumannii 110193 after 18 hrs by microtiter dilution assay; conditions: Acinetobacter baumannii, 110193, 18 h; how it was run: as §1
# [32] = system: Pseudomonas aeruginosa; test: Bactericidal activity against Pseudomonas aeruginosa PAO1 at 4 times antibacterial MIC after 6 hrs
# How it was run: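 Time-kill with P. aeruginosa PAO1. A 0.5 McFarland suspension was diluted 1:50 in LB broth and exposed to agent in PBS (pH 7.2) at 1/2×, 1×, 2× or 4× MIC at 37 °C for 6 h. Samples at 0, 10, 30, 60, 90, 120, 240 and 360 min were serially diluted in PBS, plated on LB agar, and colonies counted after 20 h at 37 °C.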
# [33] = system: Pseudomonas aeruginosa; test: Bactericidal activity against Pseudomonas aeruginosa PAO1 at 0.125 times antibacterial MIC after 6 hrs
# [34] = system: Acinetobacter baumannii; test: Antibacterial activity against multidrug-resistant Acinetobacter baumannii AB027 after 18 hrs by microtiter dilution assay; conditions: AB027, 18 h; how it was run: as §1
# [35] = system: Acinetobacter baumannii; test: Antibacterial activity against multidrug-resistant Acinetobacter baumannii AB030 after 18 hrs by microtiter dilution assay; conditions: AB030, 18 h; how it was run: as §1
# [36] = system: Klebsiella pneumoniae; test: Antibacterial activity against multidrug-resistant Klebsiella pneumoniae 116381 after 18 hrs by microtiter dilution assay; conditions: Klebsiella pneumoniae, 116381, 18 h; how it was run: as §1
# [37] = system: Enterobacter cloacae; test: Antibacterial activity against multidrug-resistant Enterobacter cloacae 117029 after 18 hrs by microtiter dilution assay; conditions: Enterobacter cloacae, 117029, 18 h; how it was run: as §1
# [38] = system: Pseudomonas aeruginosa; test: Antibacterial activity against multidrug/extremely drug-resistant/colistin-susceptible Pseudomonas aeruginosa isolate P262-101856 infected in Galleria mellonella assessed as mortality at 75 mg/kg after 24 hrs relative to control; conditions: isolate P262-101856, 24 h
# How it was run: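 Galleria mellonella larvae (about 250 mg, used within 7 days; 15 per group) were injected with 10 µL of XDR P. aeruginosa P262 at 1.0×10^3 CFU/mL. At 2 h they received a single 10 µL injection: monotherapy at 75 mg/kg, or combinations at 12.5+12.5 to 75+75 mg/kg. PBS vehicle served as control. Survival was scored over 24 h at 37 °C.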
# [39] = system: Acinetobacter baumannii; test: Antibacterial activity against multidrug-resistant Acinetobacter baumannii AB031 after 18 hrs by microtiter dilution assay; conditions: AB031, 18 h; how it was run: as §1
# [40] = system: Pseudomonas aeruginosa; test: Antibacterial activity against Pseudomonas aeruginosa PAO1 assessed as ratio of MIC after 25 serial passages to MIC before 25 serial passages by microtiter dilution assay
# How it was run: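 Sequential passaging of wild-type PAO1 with single drugs or drug combinations. MIC was tested in MHB for 18 h. Cells from the well at half the MIC were adjusted to 0.5 McFarland in saline, diluted 1:50 in fresh MHB and used for the next MIC test. This was repeated for 25 passages, and the fold change in MIC was plotted against passage number.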
smiles,measurement,setting,value
CCCCCCCCCCCCN(Cc1c2ccccc2c(Cl)c2ccccc12)C(=O)[C@@H](N)CCCCN.O=C(O)C(F)(F)F.O=C(O)C(F)(F)F,MIC,[1],64 mg/L
same,Activity,[2],Dose-dependent effect
same,Activity,[3],inactive
same,MIC,[4],256 mg/L
same,Activity,[5],Dose-dependent effect
same,MIC,[6],128 mg/L
same,MIC,[7],8 mg/L
same,MIC,[8],64 mg/L
same,MIC,[9],128 mg/L
same,MIC,[10],32 mg/L
same,Activity,[11],inactive
same,MIC,[12],> 128 mg/L
same,Activity,[13],inactive
same,MIC,[14],> 128 mg/L
same,MIC,[15],> 128 mg/L
same,MIC,[16],8 mg/L
same,MIC,[17],64 mg/L
same,MIC,[18],8 mg/L
same,MIC,[19],64 mg/L
same,MIC,[20],> 128 mg/L
same,MIC,[21],128 mg/L
same,MIC,[22],128 mg/L
same,MIC,[23],256 mg/L
same,MIC,[24],64 mg/L
same,MIC,[25],256 mg/L
same,MIC,[26],32 mg/L
same,MIC,[27],128 mg/L
same,MIC,[28],32 mg/L
same,MIC,[29],64 mg/L
same,MIC,[30],128 mg/L
CN(C)c1ccc(O)c2c1C[C@H]1C[C@H]3[C@H](N(C)C)C(O)=C(C(N)=O)C(=O)[C@@]3(O)C(O)=C1C2=O [MINOCYCLINE],MIC,[4],32 mg/L
same,MIC,[6],256 mg/L
same,MIC,[9],64 mg/L
same,MIC,[31],2 mg/L
same,Activity,[32],Active
same,Activity,[33],inactive
same,MIC,[19],4 mg/L
same,MIC,[34],1 mg/L
same,MIC,[23],64 mg/L
same,MIC,[24],32 mg/L
same,MIC,[35],4 mg/L
same,MIC,[25],8 mg/L
same,MIC,[36],128 mg/L
same,MIC,[37],128 mg/L
same,MIC,[27],32 mg/L
same,mortality at 75 mg/kg,[38],100%
same,MIC,[39],2 mg/L
same,Ratio,[40],16
